TAAR1 agonist: agonists of human TAAR1. activation, % at 3 µM. 360,000 tested, 0.99% active. AID 624467. CHO RD-HGA16 TAAR1, Fluo-8 calcium fluorescence; vehicle wells 0%, saturating PEA agonist 100%. Q96RJ0;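 active means activation above the mean activation of all test compounds in the run plus 3 SD, cut at about 38% in these data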
Target sequence (Q96RJ0 whole entry, looked up): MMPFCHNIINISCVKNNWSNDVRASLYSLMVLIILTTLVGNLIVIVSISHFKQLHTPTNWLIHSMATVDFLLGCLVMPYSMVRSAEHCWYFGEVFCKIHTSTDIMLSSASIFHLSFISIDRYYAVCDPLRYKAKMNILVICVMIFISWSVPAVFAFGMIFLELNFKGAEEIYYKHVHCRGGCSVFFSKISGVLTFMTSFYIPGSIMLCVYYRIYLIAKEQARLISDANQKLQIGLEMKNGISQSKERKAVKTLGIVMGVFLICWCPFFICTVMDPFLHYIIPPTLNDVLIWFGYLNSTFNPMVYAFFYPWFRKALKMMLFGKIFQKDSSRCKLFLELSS
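Assay system: CHO-derived RD-HGA16 cells with stable Gα16 and human TAAR1; timing: 17-24 h seeding, 75 min 37 °C dye, 30 min RT; read-out: % activation from peak over basal fluorescence ratio, DMSO-to-PEA scaled; measured by: kinetic Fluo-8 calcium fluorescence; benchmarks: low control DMSO, high control PEA (EC100); doses: 3 µM single concentration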
OX1R antag-1: blocks the human orexin 1 receptor; inhibition, % at 5 µM; 330,000 tested, 0.43% active; CHO/OX1R cells, Fluo-8 calcium fluorescence, orexin A;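 active means inhibition above its plate's threshold, mean inhibition of all tested compounds on the plate plus 3 SD, cut at about 37% in these data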;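 further: 0% = orexin A challenge wells and 100% = SB-334867-A antagonist wells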
Target sequence (O43613 whole entry, looked up): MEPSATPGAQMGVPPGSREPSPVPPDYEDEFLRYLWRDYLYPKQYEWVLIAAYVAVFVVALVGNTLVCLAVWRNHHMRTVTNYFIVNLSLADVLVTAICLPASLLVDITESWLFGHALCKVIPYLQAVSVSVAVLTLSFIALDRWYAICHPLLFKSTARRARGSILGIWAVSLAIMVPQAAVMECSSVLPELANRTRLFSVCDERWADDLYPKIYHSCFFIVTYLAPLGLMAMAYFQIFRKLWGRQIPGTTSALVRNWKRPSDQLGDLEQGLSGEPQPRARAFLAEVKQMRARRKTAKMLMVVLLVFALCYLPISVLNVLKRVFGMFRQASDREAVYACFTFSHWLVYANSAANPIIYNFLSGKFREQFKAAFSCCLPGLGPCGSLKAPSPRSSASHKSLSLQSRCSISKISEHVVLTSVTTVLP
CHO parental Ca: counter-screen for OX1R antagonists: effect in parental CHO cells; parental CHO-K1, ATP-induced calcium, Fluo-8 fluorescence; inhibition, % at 5.6 µM; 330,000 tested, 0.63% active;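 active means inhibition above that plate's mean sample inhibition plus 3 SD, cut at about 26% in these data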;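 further: 0% = ATP-challenged DMSO wells and 100% = DMSO wells without ATP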
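Assay system: parental CHO cells; Read-out basis: percent inhibition of ATP-evoked calcium rise, normalized to controls; Benchmarks: ATP and no-ATP DMSO wells; Compound dosing: single nominal dose of 5.6 µM per compound; Signal: Fluo-8 calcium dye fluorescence; Also added: ATP as calcium-mobilizing challenge; Repeats: singlicate.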
TAAR1 antag: antagonists of human TAAR1; AID 624466; inhibition, % at 3 µM; 360,000 tested, 1.5% active; Q96RJ0; CHO RD-HGA16 TAAR1, Fluo-8 calcium fluorescence, antagonist;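 active means inhibition above a per-plate cutoff, the mean inhibition of test compounds on that plate plus 3 SD, cut at about 49% in these data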;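 further: 0% = DMSO plus EC80 beta-PEA response and 100% = DMSO alone without agonist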
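Test system: CHO RD-HGA16 cells bearing hTAAR1 | Reagent: β-PEA, EC80 | Compound dosing: 3 µM, single point | Schedule: Dye loading 75 min at 37 °C, then 30 min room temperature | Signal: Calcium fluorescence with Fluo-8 | Evaluation: Percent inhibition of PEA-evoked calcium signal, max/basal emission ratio | Control set: DMSO-only wells and EC80 β-PEA-stimulated wells | Repeats: Singlicate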
GPR7 antagonist: blocks human GPR7 receptor signaling; AID 1861; inhibition, % at 4.4 µM; 290,000 tested, 1.1% active; GPR7-expressing cells, fluorescence antagonist assay; in the data active means inhibition above about 16%, passing the limit was not always enough;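 further: cells stimulated with the agonist NPW; 0% = agonist with vehicle and 100% = vehicle without agonist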
OX1R antag-2: antagonists of human orexin 1 receptor (OX1R) | O43613 | OX1R-expressing cells, FRET antagonist read-out | inhibition, % at 6.6 µM | 330,000 tested, 1.8% active; in the data active means inhibition mostly above about 38%, no sharp cut-off; inactive means mostly below about 40%;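 further: 0% = agonist challenge alone and 100% = reference antagonist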
GPR7 antag cf: confirmation of human GPR7 antagonists; 2,400 tested, 52% active; GPR7-expressing cells, calcium fluorescence antagonist mode; AID 1952; inhibition, % at 4.4 µM; shares compounds with GPR7 antagonist; in the data active means inhibition above about 24%;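 further: stimulated with the GPR7 agonist NPW; 0% = agonist plus vehicle and 100% = vehicle alone without agonist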
MCHR1 antag: counter-screen for GPR7 antagonists: antagonists of human MCHR1 | shares compounds with GPR7 antagonist | MCHR1-expressing cells, fluorescence antagonist assay | inhibition, % at 4.4 µM | 2,400 tested, 62% active | AID 2148; in the data active means inhibition above about 22%;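 further: 0% = vehicle with agonist and 100% = vehicle without agonist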
An asterisk follows results filed as active; nt = no result shown. Sampled rows, rich in hits. Any-hit rate of the full collection: about 4.5%.

SMILES | TAAR1 agonist | OX1R antag-1 | CHO parental Ca | TAAR1 antag | GPR7 antagonist | OX1R antag-2 | GPR7 antag cf | MCHR1 antag
O=C(Nc1ccc(Br)cc1)Nc1ccccc1F | 16 | -6 | 5 | 12 | 28* | 26 | 59* | 65*
CCOc1cccc(N)c1 | nt | -4 | -16 | nt | nt | 3 | nt | nt
COc1ccccc1-c1nc2s/c(=C\c3cccs3)c(=O)n2n1 | 6 | -5 | 1 | -2 | -8 | -1 | nt | nt
O=C(COc1ccc(Cl)cc1)Nc1ccc2c(c1)C(=O)NC2=O | 6 | 21 | 18 | -5 | 33* | 38 | 24* | 27*
COc1ccc(F)cc1C(=O)C1CCCN(Cc2cn(C)c3ccccc23)C1 (configuration not stated) | 7 | -13 | -11 | -14 | 24* | 29 | 33* | 30*
COc1cc(-c2cc3nc(NCc4ccco4)ccn3n2)cc(OC)c1OC | 2 | nt | nt | 21 | nt | nt | nt | nt
CCCCc1noc2c1/C(=N\O)CC(c1ccccc1)C2 (configuration not stated) | 0 | 5 | 15 | -6 | 41* | 11 | 36* | 23*
Cc1nc(C(F)(F)F)ccc1C(=O)N1CCCC(C)(C(=O)O)C1 (configuration not stated) | 0 | nt | nt | 7 | nt | nt | nt | nt
COc1cccc(Cn2cccc(NC(=O)Nc3cccc(C#N)c3)c2=O)c1 | 5 | -6 | -16 | 23 | 27* | 50 | 26* | 67*
Cc1cc(C)c2sc(N(CCCN(C)C)C(=O)c3ccc(S(=O)(=O)N4CCc5ccccc5C4)cc3)nc2c1 | nt | -3 | -15 | nt | nt | -1 | nt | nt
C[C@@H]1CN([C@@H](C)CO)C(=O)c2cc(Br)cnc2O[C@H]1CN(C)C(=O)CN1CCOCC1 | 0 | nt | nt | -9 | nt | nt | nt | nt
C[n+]1cccc(NC(=O)c2ccccc2)c1 | 2 | nt | nt | -13 | nt | nt | nt | nt
CCC(C)c1ccc(OCC(=O)Nc2ccc3c(c2)C(=O)NC3=O)cc1 (configuration not stated) | 4 | -4 | 12 | 25 | 30* | 30 | 40* | 67*
CC1CCN(S(=O)(=O)N2CCC(C(=O)NC(C)c3ccccc3)CC2)CC1 (configuration not stated) | 4 | nt | nt | 13 | nt | nt | nt | nt
COc1cccc(NC(=O)N(C)C[C@H]2OCc3cn(nn3)CCCC(=O)N([C@@H](C)CO)C[C@@H]2C)c1 | -1 | nt | nt | 2 | nt | nt | nt | nt
CCOC(=O)c1ccc([N+](=O)[O-])c(CS(=O)(=O)c2ccc(Cl)cc2)c1 | 2 | -17 | -5 | 25 | 22 | 16 | nt | nt
Cn1c(Cc2ccccc2)nnc1SCC(=O)NC1CCCC1 | 4 | -13 | -3 | 1 | 39* | 16 | -10 | -4
CCN1C(=NCc2cccc(Cl)c2)N[C@@H](c2cccc(F)c2)C(C(=O)OC)=C1C | 24 | -16 | -10 | 19 | 33* | 18 | 58* | 30*
CCCCCCCCCCOC(=O)Cn1c(COc2cccc(C)c2)[n+](C)c2ccccc21 | 42* | 75* | 65* | 65* | 45* | 17 | 68* | 85*
CCSc1nsc(NC(=O)Nc2ccc(F)cc2F)n1 | nt | 15 | 74* | nt | 54* | 43* | 52* | 55*
O=C(c1cnccn1)N(Cc1ccco1)C1(C(=O)NC2CCCC2)CCCCC1 | 4 | -12 | -10 | -10 | 40* | 9 | 31* | 16
O=C(COCCOCC(=O)N(c1ccccn1)C1CCCCC1)N(c1ccccn1)C1CCCCC1 | 0 | -42 | -22 | -35 | 8 | 14 | nt | nt
CC(O)CN(C)CC/C=C1/c2ccccc2CSc2ccccc21 (configuration not stated) | -2 | -15 | -16 | 8 | 22* | 22 | 17 | 18
CC1(c2ccccc2)NC(=O)N(CC(=O)Nc2ccccc2N2CCCCC2)C1=O (configuration not stated) | 24 | -16 | -14 | 30 | nt | 9 | nt | nt
COc1cc(OC)cc(C(=O)Nc2cccc3c2CCCC3)c1 | 28 | 6 | 8 | -1 | 32* | 3 | 21 | 16
SMILES | TAAR1 agonist | OX1R antag-1 | CHO parental Ca | TAAR1 antag | GPR7 antagonist | OX1R antag-2 | GPR7 antag cf | MCHR1 antag
Cc1ccc(-c2csc(N3CCN(CCCn4c(C(F)(F)F)nc5ccccc54)CC3)n2)cc1 | -1 | -45 | -22 | 33 | 10 | 6 | nt | nt
Cc1ccc(SC(c2ccc(C)cc2)C(Cn2cncn2)C(=O)c2ccccc2)cc1 (configuration not stated) | 19 | -35 | -29 | 34 | 26* | 18 | 3 | 3
COc1ccc(NC(=O)C(=O)Nc2cccc3cccnc23)c(OC)c1 | 10 | 31 | 2 | -4 | -6 | 4 | nt | nt
C=C(C)CSc1nnc(-c2cccc(S(=O)(=O)N(C)C)c2)n1-c1cc(OC)ccc1OC | 12 | -24 | -29 | 20 | 32* | 21 | 35* | 9
COc1ccc(S(=O)(=O)N(CC(=O)N/N=C/c2cccs2)c2ccc(C)cc2)cc1OC | 11 | -6 | -10 | 40 | -2 | 53 | nt | nt
O=C(Nc1ccc(F)cc1)c1cccc(N2C(=O)C3C4C=CC(C5CC45)C3C2=O)c1 (configuration not stated) | 9 | -20 | -8 | 40 | 26* | 15 | 24* | 45*
Cc1cc(F)ccc1C(O)c1ncc(-c2cccc3ccccc23)[nH]1 (configuration not stated) | 8 | nt | nt | -8 | nt | nt | nt | nt
O=C(O)c1cccc(N2C(=O)c3cc4cccc(Br)c4cc3C2=O)c1 | 2 | -5 | -7 | 2 | 38* | 3 | 0 | 11
CCN(CC#CCC(O)(c1ccccc1)C1CCCC1)C(C)C (configuration not stated) | 11 | -18 | -22 | 3 | 29* | 20 | 3 | -1
Cc1nc(C(F)(F)F)ccc1C(=O)N1CCCCCC1(C)C(=O)NCC(C)C (configuration not stated) | 2 | nt | nt | -12 | nt | nt | nt | nt
COc1ccc(-n2c(-c3ccc(Cl)cc3)c[n+]3c2CCc2ccccc2-3)cc1 | 10 | -21 | -3 | 5 | 31* | 6 | 33* | 35*
Cc1ccc([N+](=O)[O-])cc1S(=O)(=O)Nc1ccc(C(=O)N2CCN(C(=O)c3ccco3)CC2)cc1 | -1 | -19 | -10 | -29 | nt | 3 | nt | nt
Cc1ccc2sc(N(CCCN(C)C)C(=O)CCS(=O)(=O)c3ccccc3)nc2c1C | 24 | -10 | -7 | 5 | 48* | 2 | 43* | 51*
Cc1cc2nc(C3CCCN(C(=S)Nc4ccccc4C)C3)[nH]c2cc1C (configuration not stated) | -2 | 1 | -17 | -12 | -6 | 16 | nt | nt
C=CCC(NC(=O)N(C)C)(C(=O)OC)C(C)O (configuration not stated) | 1 | nt | nt | -27 | nt | nt | nt | nt
COC(=O)COc1ccc(-c2ccc(F)cc2)cc1C=O | 3 | -7 | -10 | 0 | 33* | 6 | 31* | 35*

Assay outcomes as filed in PubChem.
